From ChEMBL document CHEMBL1137780, “Isocombretastatins a versus combretastatins a: the forgotten isoCA-4 isomer as a highly promising cytotoxic and antitubulin agent” (J Med Chem, 2009)
The source made the active and inactive calls. The calls are words filed in the database; no cut-off is given here.

Assays:
[1] = system: HCT-116; assay: Cytotoxicity against human HCT116 cells after 72 hrs; format: functional, cell-based; settings: HCT-116, 72 h
Method in brief: (§1)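 Human tumour cell lines (H1299 non-small-cell lung carcinoma, HCT116 colon carcinoma) were exposed to the test drug for 72 h. IC50 is the concentration that reduced cell growth by 50%, taken as the average of three experiments.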

[2] = system: K562; assay: Cytotoxicity against human K562 cells after 72 hrs; format: functional, cell-based; settings: K562, 72 h
Method in brief: (§2)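 Human K562 (chronic myelogenous leukemia) or MDA-MB231 (breast cancer) cells exposed to compound for 72 h; IC50 taken as concentration reducing cell growth by 50%, averaged over three experiments.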

[3] = Cytotoxicity against human H1299 cells after 72 hrs; format: functional, cell-based; settings: NCI-H1299, 72 h; method in brief: as §1
[4] = system: MDA-MB-231; assay: Cytotoxicity against human MDA-MB-231 cells after 72 hrs; format: functional, cell-based; settings: MDA-MB-231, 72 h; method in brief: as §2
[5] = Inhibition of tubulin polymerization assessed as blockade of microtubule assembly
[6] = Cytotoxicity against human NCI60 cells; format: functional
[7] = system: NCI-H460; assay: Cytotoxicity against human H460 cells; format: functional, cell-based
[8] = system: HCT-116; assay: Ratio of IC50 of drug to IC50 for combretastatin CA-4 against human HCT116 cells; format: functional
[9] = system: Colon 26; assay: Ratio of IC50 of drug to IC50 for combretastatin CA-4 against mouse Colon 26 cells; format: functional
[10] = system: P388; assay: Cytotoxicity against mouse P388 cells; format: functional; settings: read-out: ED50 (the source's name)
[11] = system: NCI-H460; assay: Ratio of IC50 of drug to IC50 for combretastatin CA-4 against human H460 cells; format: functional
[12] = system: K562; assay: Cell cycle arrest in human K562 cells assessed as increase in G2/M phase accumulation after 24 hrs; format: functional, cell-based
Method in brief: (§3)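 K562 leukemia cells cultured 24 h with increasing concentrations of test agent; DNA content measured by propidium iodide staining and flow cytometry to give cell-cycle phase distribution (G1, S, G2/M).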

[13] = system: K562; assay: Cell cycle arrest in human K562 cells assessed as decrease in S phase accumulation after 24 hrs; format: functional, cell-based; method in brief: as §3
[14] = system: K562; assay: Cell cycle arrest in human K562 cells assessed as decrease in G1 phase accumulation after 24 hrs; format: functional, cell-based; method in brief: as §3

| Compound | IC50 [1] | IC50 [2] | IC50 [3] | IC50 [4] | IC50 ([5]; read-out: IC50) | other results |
| --- | --- | --- | --- | --- | --- | --- |
| C=C(c1ccc(OC)c(O)c1)c1cc(OC)c2c(c1)OCO2 | 38 nM | 38 nM | 32 nM | 48 nM | 3400 nM | – |
| COc1cc2c(c(OC)c1OC)-c1ccc(OC)c(=O)cc1[C@@H](NC(C)=O)CC2 [COLCHICINE] | 32 nM | 29 nM | 30 nM | 26 nM | 2100 nM | – |
| COc1ccc(/C=C\c2cc(OC)c3c(c2)OCO3)cc1O [Combretastatin A-2] | – | – | – | – | – | GI50 [6]: 31.6 nM |
| C=C(c1cc(OC)c(OC)c(OC)c1)c1ccc(OC)c(O)c1O | 850 nM | 750 nM | 2000 nM | 820 nM | 2100 nM | – |
| COc1ccc(C(=C(F)F)c2cc(OC)c(OC)c(OC)c2)cc1O | – | – | – | – | 2500 nM | Activity [7]: Active; Ratio IC50 [8]: 2.6 |
| COc1ccc(/C=C(/C#N)c2cc(OC)c(OC)c(OC)c2)cc1O | – | – | – | – | – | Ratio IC50 [9]: 1.3 |
| C=C(c1ccc(OC)c(O)c1)c1cc(O)c(OC)c(OC)c1 | 34 nM | 52 nM | 25 nM | 8 nM | 5000 nM | – |
| COc1ccc(/C=C\c2cc(O)c(OC)c(OC)c2)cc1OC | – | – | – | – | – | EC50 [10]: 900 nM |
| COc1ccc(/C=C\c2cc(OC)c(OC)c(OC)c2)c(O)c1O [COMBRETASTATIN A-1] | – | – | – | – | – | GI50 [6]: 16.2 nM |
| COc1ccc(/C=C\c2cc(OC)c(OC)c(OC)c2)cc1O [COMBRETASTATIN A4] | 2.3 nM | 3.6 nM | 5 nM | 3 nM | – | GI50 [6]: 3.2 nM |
| COc1ccc(C(=O)c2cc(OC)c(OC)c(OC)c2)cc1O [PHENSTATIN] | 33 nM | 41 nM | 21 nM | 28 nM | 2000 nM | – |
| COc1ccc(/C(F)=C(/F)c2cc(OC)c(OC)c(OC)c2)cc1O | – | – | – | – | – | Activity [7]: Active; Ratio IC50 [11]: 1.6 |
| C=C(c1ccc(OC)c(O)c1)c1cc(OC)c(OC)c(OC)c1 | 2.5 nM | 5 nM | 5 nM | 4 nM | 2200 nM | Activity [12]: Dose-dependent effect; Activity [13]: Active; Activity [14]: Active |
| C=C(c1ccc(OC)c(OC)c1)c1cc(O)c(OC)c(OC)c1 | 2800 nM | 3100 nM | 5000 nM | 3000 nM | – | IC50 [5]: Not Active |
| COc1ccc(/C(=C/C#N)c2cc(OC)c(OC)c(OC)c2)cc1O (mixture of isomers) | 3 nM | – | – | – | 4300 nM | Ratio IC50 [8]: 1.3 |
| COc1ccc(/C=C\c2cc(O)c(OC)c(OC)c2)cc1O | – | – | – | – | – | EC50 [10]: 26 nM |
